# Experimental data: paper PMC2943143 (Biochemical pharmacology, 2010)
# “Also recorded” adds a separate entry of the source.
# How the values were obtained:
# [1] = test system: isolated nuclei; details: cited from earlier work
# [2] = molecular target: Taq pol (Thermus aquaticus, UniProt P19821); experiment: Pol assay, Taq pol; assay type: biochemical; details: supplemental Fig. S1A
# Outline: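 Taq polymerase used poly(dA)/oligo(dT)18 (A/T = 2/1) template-primer and dTTP substrate. Test compound in sonicated DMSO was preincubated with enzyme (0.05 unit final) in 50 mM Tris-HCl pH 7.5, 1 mM DTT, 50% glycerol and 0.1 mM EDTA at 0 °C for 10 min. The mixture was then added to standard reaction mix and incubated at 74 °C for 60 min. Activity is given as % of untreated control.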
# [3] = test system: mouse Lewis lung cancer allografts; details: dose-dependent in the range of 4 and 20 mg/kg, syngenic mice; cited from earlier work
# [4] = molecular target: Klenow fragment of E. coli pol I (Escherichia coli, UniProt P00582); experiment: Pol assay, Klenow fragment of E. coli pol I; assay type: biochemical; details: supplemental Fig. S1A
# Outline: (§1)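 Test compound was dissolved in DMSO and sonicated 30 s. It was preincubated with enzyme (0.05 unit final) in 50 mM Tris-HCl pH 7.5, 1 mM DTT, 50% glycerol and 0.1 mM EDTA at 0 °C for 10 min. This was added to each enzyme's standard reaction mix with poly(dA)/oligo(dT)18 (A/T = 2/1) template-primer and dTTP substrate, then incubated at 37 °C for 60 min. Activity is given as % of inhibitor-free control.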
# [5] = molecular target: human topoisomerase I (Homo sapiens, UniProt P11387); experiment: DNA topoisomerase I assay; assay type: biochemical; details: highest tested concentration 1 μM, supplemental Fig. S1B
# Outline: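 Topoisomerases I and II were purified from human placenta, and DNase I came from bovine pancreas. Each activity was measured in a standard assay following the supplier's specifications.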
# [6] = test system: human DU145 prostate cancer (PCa) xenografts; details: cited from earlier work
# [7] = test system: Beta-secretase; details: cited from earlier work
# [8] = molecular target: human pol λ (full-length, residues 1–575) (Homo sapiens, UniProt Q9UGP5); experiment: Pol assay, full-length human pol λ; assay type: biochemical; details: 100 and 1,000 nM PGG, Fig. 1C
# Outline: as §1
# [9] = molecular target: del-1 pol λ (133–575) (Homo sapiens, UniProt Q9UGP5); experiment: Pol assay, del-1 pol λ mutant; assay type: biochemical; details: dose-response, Fig. 4B
# Outline: as §1
# [10] = test system: calf thymus double-stranded DNA (dsDNA); experiment: Thermal transition of DNA; assay type: binding; details: 15 μM compound, calf thymus dsDNA 6 μg/ml, pH 7.0
# Outline: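 Calf thymus dsDNA (6 μg/ml) in 0.1 M sodium phosphate pH 7.0 with 1% DMSO was tested with or without test compound, with ethidium bromide as intercalator control. Samples were equilibrated at 78 °C for 10 min, then raised 1 °C every 2 min. Absorbance was recorded on a spectrophotometer with a thermoelectric cell holder, and compound-only absorbance was subtracted to give Tm.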
# [11] = molecular target: T1, human pol κ (Homo sapiens, UniProt Q9UBT6); experiment: Pol assay, pol κ; assay type: biochemical; details: for Ki: pol κ
# T1 sequence (Q9UBT6 1-560 limits assumed): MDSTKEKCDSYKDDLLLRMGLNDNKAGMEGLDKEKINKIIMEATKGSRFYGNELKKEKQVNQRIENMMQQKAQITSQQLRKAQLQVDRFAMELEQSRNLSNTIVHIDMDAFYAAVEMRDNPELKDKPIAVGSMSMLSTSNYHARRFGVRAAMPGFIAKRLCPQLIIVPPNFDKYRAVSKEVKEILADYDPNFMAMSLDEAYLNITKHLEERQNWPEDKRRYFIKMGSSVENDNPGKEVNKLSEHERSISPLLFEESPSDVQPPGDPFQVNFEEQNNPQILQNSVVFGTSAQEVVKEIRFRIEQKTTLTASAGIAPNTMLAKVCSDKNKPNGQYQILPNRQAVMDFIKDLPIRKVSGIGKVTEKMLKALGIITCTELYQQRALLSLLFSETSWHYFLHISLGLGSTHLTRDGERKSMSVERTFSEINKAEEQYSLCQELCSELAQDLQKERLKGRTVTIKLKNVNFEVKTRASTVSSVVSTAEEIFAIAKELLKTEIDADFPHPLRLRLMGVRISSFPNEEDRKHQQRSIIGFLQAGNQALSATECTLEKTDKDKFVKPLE
# Outline: as §1
# [12] = molecular target: HIV integrase; details: read-out: IC50, HIV integrase; cited from earlier work
# [13] = molecular target: rat pol β (Rattus norvegicus, UniProt P06766); experiment: Pol assay, rat pol β; assay type: biochemical; details: for Ki: pol β, Dixon plot
# Outline: as §1
# [14] = molecular target: Angiotensin converting enzyme; details: read-out: IC50, Angiotensin converting enzyme; cited from earlier work
# [15] = molecular target: T4 pol (Enterobacteria phage T4, UniProt P04415); experiment: Pol assay, T4 pol; assay type: biochemical; details: supplemental Fig. S1A
# Outline: as §1
# [16] = molecular target: human pol η (Homo sapiens, UniProt Q9Y253); experiment: Pol assay, human pol η; assay type: biochemical
# Outline: as §1
# [17] = unchanged at 30, 60 and 90 nM PGG
# Chain of human pol η (Q9Y253 whole entry): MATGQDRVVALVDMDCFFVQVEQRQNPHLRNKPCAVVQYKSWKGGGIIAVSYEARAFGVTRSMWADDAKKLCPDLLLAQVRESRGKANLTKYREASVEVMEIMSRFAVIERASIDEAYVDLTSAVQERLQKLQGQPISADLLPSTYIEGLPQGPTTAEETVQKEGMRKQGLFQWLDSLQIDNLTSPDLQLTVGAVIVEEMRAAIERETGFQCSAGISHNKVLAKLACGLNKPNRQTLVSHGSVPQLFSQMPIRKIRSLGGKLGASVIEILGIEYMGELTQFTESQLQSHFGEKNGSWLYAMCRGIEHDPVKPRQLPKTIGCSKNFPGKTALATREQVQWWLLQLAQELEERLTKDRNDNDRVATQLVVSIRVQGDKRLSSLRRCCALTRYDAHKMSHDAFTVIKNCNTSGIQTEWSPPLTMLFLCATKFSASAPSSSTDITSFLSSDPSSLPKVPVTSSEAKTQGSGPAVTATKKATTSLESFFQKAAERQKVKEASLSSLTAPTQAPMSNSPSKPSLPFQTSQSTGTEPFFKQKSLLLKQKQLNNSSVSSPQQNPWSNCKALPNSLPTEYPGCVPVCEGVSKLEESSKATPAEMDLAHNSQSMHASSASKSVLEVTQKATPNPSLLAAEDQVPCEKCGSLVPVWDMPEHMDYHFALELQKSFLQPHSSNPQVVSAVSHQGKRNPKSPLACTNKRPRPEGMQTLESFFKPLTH
# Chain of human pol λ (full-length, residues 1–575) (Q9UGP5 whole entry, the tested form may be a part): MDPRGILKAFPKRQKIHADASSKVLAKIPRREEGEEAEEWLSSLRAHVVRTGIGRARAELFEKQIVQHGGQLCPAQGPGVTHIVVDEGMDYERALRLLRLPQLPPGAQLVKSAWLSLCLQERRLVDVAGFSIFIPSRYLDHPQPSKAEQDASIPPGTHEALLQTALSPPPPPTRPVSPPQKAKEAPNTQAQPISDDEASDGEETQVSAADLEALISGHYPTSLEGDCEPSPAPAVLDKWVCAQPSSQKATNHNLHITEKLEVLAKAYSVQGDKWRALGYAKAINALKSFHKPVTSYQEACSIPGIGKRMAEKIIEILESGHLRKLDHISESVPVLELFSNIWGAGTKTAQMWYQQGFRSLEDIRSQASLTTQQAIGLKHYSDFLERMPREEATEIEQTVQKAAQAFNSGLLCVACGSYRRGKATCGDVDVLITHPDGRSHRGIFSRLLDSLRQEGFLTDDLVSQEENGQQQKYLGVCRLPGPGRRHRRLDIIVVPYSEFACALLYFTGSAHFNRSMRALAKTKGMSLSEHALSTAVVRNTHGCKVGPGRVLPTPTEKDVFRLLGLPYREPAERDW
# Chain of human topoisomerase I (P11387 whole entry): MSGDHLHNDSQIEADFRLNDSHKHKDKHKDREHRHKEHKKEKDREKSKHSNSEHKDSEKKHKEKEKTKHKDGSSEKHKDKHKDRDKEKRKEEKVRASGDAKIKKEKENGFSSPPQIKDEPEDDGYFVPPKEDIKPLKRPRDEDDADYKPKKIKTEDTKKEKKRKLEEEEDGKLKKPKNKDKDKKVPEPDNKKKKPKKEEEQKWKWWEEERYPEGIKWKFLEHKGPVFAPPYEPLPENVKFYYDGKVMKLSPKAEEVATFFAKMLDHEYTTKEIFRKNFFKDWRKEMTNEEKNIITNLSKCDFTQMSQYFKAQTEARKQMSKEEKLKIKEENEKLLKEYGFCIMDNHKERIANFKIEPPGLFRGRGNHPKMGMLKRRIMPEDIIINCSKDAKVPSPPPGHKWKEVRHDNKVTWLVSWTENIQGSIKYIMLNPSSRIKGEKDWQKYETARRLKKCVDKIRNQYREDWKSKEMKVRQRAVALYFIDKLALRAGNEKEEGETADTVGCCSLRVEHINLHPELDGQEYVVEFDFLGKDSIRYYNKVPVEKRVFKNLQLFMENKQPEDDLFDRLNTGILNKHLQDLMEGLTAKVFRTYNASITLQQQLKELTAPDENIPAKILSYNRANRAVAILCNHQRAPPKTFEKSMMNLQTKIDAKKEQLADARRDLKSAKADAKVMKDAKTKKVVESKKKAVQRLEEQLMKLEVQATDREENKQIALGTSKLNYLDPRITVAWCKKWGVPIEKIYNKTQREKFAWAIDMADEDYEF
# Chain of T4 pol (P04415 whole entry): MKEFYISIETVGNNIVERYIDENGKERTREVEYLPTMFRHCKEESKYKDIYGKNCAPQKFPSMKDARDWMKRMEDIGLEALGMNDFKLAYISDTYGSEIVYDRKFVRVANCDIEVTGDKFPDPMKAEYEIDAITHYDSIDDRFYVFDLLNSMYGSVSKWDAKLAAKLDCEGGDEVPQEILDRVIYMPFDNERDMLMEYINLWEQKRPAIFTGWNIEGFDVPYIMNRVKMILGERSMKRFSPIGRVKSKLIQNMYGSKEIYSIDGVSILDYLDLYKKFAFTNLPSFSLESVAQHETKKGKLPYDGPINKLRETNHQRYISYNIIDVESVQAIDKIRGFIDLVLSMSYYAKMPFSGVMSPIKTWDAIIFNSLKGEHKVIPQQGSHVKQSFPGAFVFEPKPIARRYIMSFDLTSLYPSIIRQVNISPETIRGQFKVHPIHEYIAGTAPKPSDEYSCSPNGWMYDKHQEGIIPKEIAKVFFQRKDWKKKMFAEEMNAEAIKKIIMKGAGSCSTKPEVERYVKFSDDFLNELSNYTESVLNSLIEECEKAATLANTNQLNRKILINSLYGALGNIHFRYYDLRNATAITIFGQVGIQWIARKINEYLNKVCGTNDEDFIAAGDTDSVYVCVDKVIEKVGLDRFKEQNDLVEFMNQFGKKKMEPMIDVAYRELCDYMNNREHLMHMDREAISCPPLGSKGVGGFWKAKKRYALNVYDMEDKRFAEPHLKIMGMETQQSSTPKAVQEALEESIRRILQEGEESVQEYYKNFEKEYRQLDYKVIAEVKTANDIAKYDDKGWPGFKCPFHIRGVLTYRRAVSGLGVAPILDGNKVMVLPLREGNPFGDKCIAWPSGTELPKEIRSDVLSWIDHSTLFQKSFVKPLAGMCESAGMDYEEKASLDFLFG
# Chain of del-1 pol λ (133–575) (Q9UGP5 133-575): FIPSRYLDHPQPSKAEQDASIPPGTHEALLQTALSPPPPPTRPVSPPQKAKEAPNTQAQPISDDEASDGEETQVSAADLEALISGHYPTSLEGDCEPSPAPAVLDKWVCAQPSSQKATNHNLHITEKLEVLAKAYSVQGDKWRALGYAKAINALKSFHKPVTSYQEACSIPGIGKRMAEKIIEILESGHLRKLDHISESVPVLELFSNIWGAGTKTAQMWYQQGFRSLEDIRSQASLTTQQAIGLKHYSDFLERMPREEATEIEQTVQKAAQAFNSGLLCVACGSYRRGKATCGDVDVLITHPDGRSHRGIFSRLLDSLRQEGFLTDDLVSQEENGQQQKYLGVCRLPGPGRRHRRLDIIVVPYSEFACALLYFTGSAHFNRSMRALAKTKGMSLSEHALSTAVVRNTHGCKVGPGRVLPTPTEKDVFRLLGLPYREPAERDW
# Chain of Klenow fragment of E. coli pol I (P00582 324-928): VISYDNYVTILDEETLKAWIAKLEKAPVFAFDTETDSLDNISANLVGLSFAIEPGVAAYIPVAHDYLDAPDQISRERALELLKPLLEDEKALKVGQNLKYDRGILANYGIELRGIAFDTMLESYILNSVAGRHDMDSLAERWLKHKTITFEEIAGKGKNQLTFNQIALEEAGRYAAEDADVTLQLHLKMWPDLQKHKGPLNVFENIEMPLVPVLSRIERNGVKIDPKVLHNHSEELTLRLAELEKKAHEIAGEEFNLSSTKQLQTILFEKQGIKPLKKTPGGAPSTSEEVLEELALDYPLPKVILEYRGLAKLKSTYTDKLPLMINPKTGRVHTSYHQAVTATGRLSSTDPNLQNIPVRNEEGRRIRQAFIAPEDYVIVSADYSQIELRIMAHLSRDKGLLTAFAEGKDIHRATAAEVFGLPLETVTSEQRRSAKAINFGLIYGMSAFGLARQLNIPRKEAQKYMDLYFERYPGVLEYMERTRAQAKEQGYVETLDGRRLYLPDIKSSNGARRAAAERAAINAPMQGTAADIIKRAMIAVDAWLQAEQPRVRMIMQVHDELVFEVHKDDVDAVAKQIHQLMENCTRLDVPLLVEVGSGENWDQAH
# Chain of Taq pol (P19821 whole entry): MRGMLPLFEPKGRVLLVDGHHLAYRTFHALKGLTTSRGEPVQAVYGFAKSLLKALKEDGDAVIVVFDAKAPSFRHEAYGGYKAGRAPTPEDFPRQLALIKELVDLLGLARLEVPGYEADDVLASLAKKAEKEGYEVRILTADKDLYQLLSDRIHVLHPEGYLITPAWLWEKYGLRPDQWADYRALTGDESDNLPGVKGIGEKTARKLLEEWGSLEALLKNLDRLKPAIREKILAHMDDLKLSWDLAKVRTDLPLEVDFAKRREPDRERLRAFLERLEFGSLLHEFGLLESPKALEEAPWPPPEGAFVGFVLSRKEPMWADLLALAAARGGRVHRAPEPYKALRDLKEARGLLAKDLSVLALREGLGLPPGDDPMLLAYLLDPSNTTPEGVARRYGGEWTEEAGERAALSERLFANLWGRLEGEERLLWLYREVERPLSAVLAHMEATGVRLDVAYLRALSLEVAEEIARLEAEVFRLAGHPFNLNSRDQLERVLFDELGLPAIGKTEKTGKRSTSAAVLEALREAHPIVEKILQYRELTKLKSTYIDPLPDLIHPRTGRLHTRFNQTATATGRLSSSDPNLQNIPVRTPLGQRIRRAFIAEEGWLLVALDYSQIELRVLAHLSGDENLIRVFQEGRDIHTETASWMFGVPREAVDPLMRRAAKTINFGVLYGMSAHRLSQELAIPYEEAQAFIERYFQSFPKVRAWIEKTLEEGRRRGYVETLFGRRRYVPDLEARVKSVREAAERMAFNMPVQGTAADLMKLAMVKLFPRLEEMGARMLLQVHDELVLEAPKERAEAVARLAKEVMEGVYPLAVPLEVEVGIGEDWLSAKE
smiles,measurement,setting,value
"O=C(OC[C@H]1O[C@@H](OC(=O)c2cc(O)c(O)c(O)c2)[C@H](OC(=O)c2cc(O)c(O)c(O)c2)[C@@H](OC(=O)c2cc(O)c(O)c(O)c2)[C@@H]1OC(=O)c1cc(O)c(O)c(O)c1)c1cc(O)c(O)c(O)c1 [PGG, 1,2,3,4,6-penta-O-galloyl-β-D-glucose]",inhibition of DNA replicative synthesis compared with aphidocolin,[1],superior efficacy
same,effect on Taq pol activity,[2],not influenced
same,in vivo growth of Lewis lung cancer allografts,[3],suppresses
same,effect on Klenow fragment of E. coli pol I activity,[4],not influenced
same,effect on human topoisomerase I activity,[5],did not suppress
same,in vivo growth of DU145 xenografts,"[6]; daily intra-peritoneal injection 20 mg/kg body weight, nude mice",suppresses
same,effect on body weight,"[6]; mouse, in vivo",without evident adverse effect
same,"Mode of Inhibition, Beta-secretase",[7],Non-competitive for Rh-EVNLDAEFK-Quencher
same,IC50,"[7]; read-out: IC50, Beta-secretase",3760 nM
same,Ki,"[7]; read-out: Ki, Beta-secretase",5130 nM
same,effect on pol λ activity,[8],not affected; also recorded: not sensitive
same,inhibition of del-1 pol λ activity,[9],dose-dependently inhibited
same,effect on melting temperature (Tm) / thermal transition of dsDNA,[10],no effect
same,IC50,[11],30 nM
same,"Mode of Inhibition, pol κ, DNA template-primer",[11],Non-competitive for DNA template-primer
same,"Mode of Inhibition, pol κ, dNTP",[11],Non-competitive for dNTP
same,effect on pol κ activity,"[11]; 100 and 1,000 nM PGG, Fig. 1C",significantly inhibit
same,Ki,[11]; with respect to DNA template-primer,9.3 nM
same,Ki,[11]; with respect to dNTP,15.1 nM
same,effect of 0.05% NP-40 on the inhibitory effect on pol κ,"[11]; PGG 10 and 100 nM, supplemental Table S1",not reversed
same,effect of poly(rC) or BSA on the inhibitory effect on pol κ,"[11]; poly(rC) 50 μM, BSA 200 μg/ml",neither poly(rC) nor BSA influenced
same,IC50,[12],13700 nM
same,IC50,"[13]; IC50, pol β, poly(dA)/oligo(dT)18 and dTTP, 0.05 unit enzyme",108 to 160 nM
same,Ki,[13]; for the DNA template-primer,20.1 nM
same,Ki,[13]; for the dNTP substrate,23.8 nM
same,effect of 0.05% NP-40 on the inhibitory effect on pol β,"[13]; PGG 100 nM and 200 nM, supplemental Table S1",not reversed
same,"Mode of Inhibition, pol β, DNA template-primer",[13]; double reciprocal plots,competitively; also recorded: Competitive for DNA template-primer
same,"Mode of Inhibition, pol β, dNTP",[13]; double reciprocal plots,competitively; also recorded: Competitive for dNTP
same,effect of poly(rC) or BSA on the inhibitory effect on pol β,"[13]; poly(rC) 50 μM, BSA 200 μg/ml",neither poly(rC) nor BSA influenced
same,"apparent Vmax of pol β, DNA template-primer",[13]; [17],111 pmol/h
same,"apparent Vmax of pol β, dNTP substrate",[13]; [17],62.5 pmol/h
same,IC50,[14],73100 nM
same,effect on T4 pol activity,[15],not influenced
same,IC50,[16],30 to 45 nM
same,effect on pol η activity,"[16]; 100 and 1,000 nM PGG, Fig. 1C",significantly inhibit
